Measured values from ChEMBL document CHEMBL1133458, “Synthesis and pharmacological evaluation of thiopyran analogues of the dopamine D3 receptor-selective agonist (4aR,10bR)-(+)-trans-3,4,4a,10b-tetrahydro-4-n-propyl-2H,5H [1]b enzopyrano[4,3-b]-1,4-oxazin-9-ol (PD 128907)” (J Med Chem, 2000).

Assays:
[1] = target: T1, 5-hydroxytryptamine receptor 1A (Rattus norvegicus, UniProt P19327); assay: Tested for binding affinity by measuring displacement of [3H]8-OH-DPAT from rat serotonin 5-hydroxytryptamine 1A receptor in rat hippocampus; type: tissue-based
T1 sequence (P19327 whole entry): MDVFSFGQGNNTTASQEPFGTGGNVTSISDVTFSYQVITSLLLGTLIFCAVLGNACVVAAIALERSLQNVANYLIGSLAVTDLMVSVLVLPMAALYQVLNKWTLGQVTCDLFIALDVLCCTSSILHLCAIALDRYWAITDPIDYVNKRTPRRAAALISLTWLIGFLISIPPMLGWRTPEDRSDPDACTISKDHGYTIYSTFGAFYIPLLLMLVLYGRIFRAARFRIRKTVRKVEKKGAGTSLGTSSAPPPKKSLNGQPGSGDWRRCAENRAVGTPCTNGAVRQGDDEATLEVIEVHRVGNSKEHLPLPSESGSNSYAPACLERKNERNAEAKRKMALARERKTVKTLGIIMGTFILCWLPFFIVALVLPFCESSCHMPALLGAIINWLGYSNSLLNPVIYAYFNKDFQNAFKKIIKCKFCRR
Summary of the method: (§1)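 Rat brain binding: hippocampal 5HT1A with [3H]8-OH-DPAT, cortical 5HT2 with [3H]ketanserin as radioligand; values means of three separate experiments, varying no more than 25%.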

D(2) dopamine receptor [2] = target: T2, D(2) dopamine receptor (Homo sapiens, UniProt P14416); assay: Tested for antagonist binding affinity by measuring displacement of [3H]spiperone from Human Dopamine receptor D2L expressed in CHO K-1 cells; type: cell-based
T2 sequence (P14416 whole entry): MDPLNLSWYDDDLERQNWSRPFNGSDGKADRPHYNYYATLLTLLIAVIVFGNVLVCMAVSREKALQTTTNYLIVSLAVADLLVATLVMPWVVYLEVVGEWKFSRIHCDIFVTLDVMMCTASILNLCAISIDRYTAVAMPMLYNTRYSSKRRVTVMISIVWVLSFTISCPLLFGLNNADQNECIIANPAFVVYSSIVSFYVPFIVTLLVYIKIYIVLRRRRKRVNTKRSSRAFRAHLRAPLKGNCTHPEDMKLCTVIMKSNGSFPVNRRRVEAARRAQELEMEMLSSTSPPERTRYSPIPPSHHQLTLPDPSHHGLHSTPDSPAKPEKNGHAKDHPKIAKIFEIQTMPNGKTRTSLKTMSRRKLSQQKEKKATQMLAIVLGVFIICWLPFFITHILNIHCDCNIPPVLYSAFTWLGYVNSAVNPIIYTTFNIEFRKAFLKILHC
Summary of the method: (§2)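 Displacement of antagonist radioligand [3H]spiperone from D2L or D4.2 receptors; Ki values are means of three separate experiments varying by no more than 25%.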

D(2) dopamine receptor [3] = target: T2, D(2) dopamine receptor; assay: Human Dopamine receptor D2L affinities to determine agonist activity, using [3H]N-0437 as radioligand; type: functional
D(3) dopamine receptor [4] = target: T3, D(3) dopamine receptor (Rattus norvegicus, UniProt P19020); assay: Agonist activity by measuring the [3H]-thymidine uptake against Dopamine receptor D3 from rat; type: functional
T3 sequence (P19020 whole entry): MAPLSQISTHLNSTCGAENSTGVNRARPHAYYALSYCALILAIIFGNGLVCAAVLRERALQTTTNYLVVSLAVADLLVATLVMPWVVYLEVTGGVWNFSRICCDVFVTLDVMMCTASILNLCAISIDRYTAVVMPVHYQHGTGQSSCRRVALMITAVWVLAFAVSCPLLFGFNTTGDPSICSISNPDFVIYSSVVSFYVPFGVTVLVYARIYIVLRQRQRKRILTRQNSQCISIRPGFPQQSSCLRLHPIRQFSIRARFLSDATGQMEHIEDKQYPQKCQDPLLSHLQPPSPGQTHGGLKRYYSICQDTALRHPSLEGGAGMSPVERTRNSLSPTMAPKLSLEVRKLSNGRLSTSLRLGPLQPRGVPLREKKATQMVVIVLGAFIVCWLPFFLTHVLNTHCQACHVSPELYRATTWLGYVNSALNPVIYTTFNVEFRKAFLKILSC

D(4) dopamine receptor [5] = target: T4, D(4) dopamine receptor (Homo sapiens, UniProt P21917); assay: Tested for antagonist binding affinity by measuring displacement of [3H]spiperone from Human Dopamine receptor D4 expressed in CHO K-1 cells; type: cell-based; summary of the method: as §2
T4 sequence (P21917 whole entry): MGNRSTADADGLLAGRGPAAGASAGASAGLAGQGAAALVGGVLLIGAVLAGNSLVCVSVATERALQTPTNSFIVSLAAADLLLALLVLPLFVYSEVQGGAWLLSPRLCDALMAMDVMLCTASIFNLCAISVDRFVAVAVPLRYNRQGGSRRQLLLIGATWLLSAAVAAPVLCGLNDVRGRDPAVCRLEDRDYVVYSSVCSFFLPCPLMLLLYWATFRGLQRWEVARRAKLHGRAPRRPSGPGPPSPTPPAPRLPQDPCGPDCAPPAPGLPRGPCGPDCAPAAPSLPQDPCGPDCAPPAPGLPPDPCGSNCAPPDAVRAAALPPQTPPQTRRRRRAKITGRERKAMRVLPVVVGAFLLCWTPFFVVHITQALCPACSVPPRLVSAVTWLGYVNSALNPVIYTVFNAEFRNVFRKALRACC

D(2) dopamine receptor [6] = target: D(2) dopamine receptor (Rattus norvegicus, UniProt P61169); assay: Agonist activity by measuring the [3H]thymidine uptake against Dopamine receptor D2L from rat; type: functional
Sequence of D(2) dopamine receptor (Rattus norvegicus, UniProt P61169) (P61169 whole entry): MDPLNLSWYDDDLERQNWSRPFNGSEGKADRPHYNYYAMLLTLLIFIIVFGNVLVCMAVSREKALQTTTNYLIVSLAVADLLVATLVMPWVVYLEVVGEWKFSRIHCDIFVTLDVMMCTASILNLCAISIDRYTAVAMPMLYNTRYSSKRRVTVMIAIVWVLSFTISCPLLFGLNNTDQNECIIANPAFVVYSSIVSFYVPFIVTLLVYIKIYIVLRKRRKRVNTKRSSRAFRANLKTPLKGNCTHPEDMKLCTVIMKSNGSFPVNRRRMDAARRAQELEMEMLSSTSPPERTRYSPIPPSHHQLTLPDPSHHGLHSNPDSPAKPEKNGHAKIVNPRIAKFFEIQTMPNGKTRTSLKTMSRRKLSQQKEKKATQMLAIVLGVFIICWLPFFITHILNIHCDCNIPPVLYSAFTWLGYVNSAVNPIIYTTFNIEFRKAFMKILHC

D(3) dopamine receptor [7] = target: D(3) dopamine receptor (Homo sapiens, UniProt P35462); assay: Tested for antagonist binding affinity by measuring displacement of [3H]spiperone from Human Dopamine receptor D3 expressed in CHO K-1 cells; type: cell-based
Sequence of D(3) dopamine receptor (Homo sapiens, UniProt P35462) (P35462 whole entry): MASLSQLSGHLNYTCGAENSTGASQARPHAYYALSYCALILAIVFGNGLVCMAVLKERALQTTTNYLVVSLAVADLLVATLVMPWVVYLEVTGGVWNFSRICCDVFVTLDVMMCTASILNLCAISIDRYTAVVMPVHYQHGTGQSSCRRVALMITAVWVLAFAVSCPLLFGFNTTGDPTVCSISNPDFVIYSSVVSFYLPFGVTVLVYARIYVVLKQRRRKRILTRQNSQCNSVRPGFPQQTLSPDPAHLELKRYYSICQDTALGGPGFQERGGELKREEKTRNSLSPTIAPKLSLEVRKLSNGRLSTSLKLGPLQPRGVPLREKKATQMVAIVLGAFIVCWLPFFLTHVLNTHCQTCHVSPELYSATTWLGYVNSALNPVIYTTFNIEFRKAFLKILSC

Rattus norvegicus [8] = species on record: Rattus norvegicus; assay: Flat body posture after 30 min in 4 reserpinized rats; type: functional
Summary of the method: (§3)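 Male Wistar rats (180-200 g) given reserpine 10 mg/kg sc 18-24 h before; test drug in ethanol/saline, 1 mL/kg sc in neck after acclimation in single boxes; number of rats showing the behaviour during first 30 min after injection recorded; saline n=8.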

[9] = target: Serotonin 2 (5-HT2) receptor (Rattus norvegicus, UniProt P30994+P08909+P14842); assay: Tested for binding affinity by measuring displacement of [3H]ketanserin from rat serotonin 5-hydroxytryptamine 2 receptor in rat cortex; summary of the method: as §1
Rattus norvegicus [10] = species on record: Rattus norvegicus; assay: Sniffing after 30 min in 4 reserpinized rats; type: functional; summary of the method: as §3
D(2) dopamine receptor [11] = target: T2, D(2) dopamine receptor; assay: Tested for agonist binding affinity by measuring displacement of [3H]NPA from Human Dopamine receptor D2L expressed in CHO K-1 cells; type: cell-based
Summary of the method: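 Agonist-state D2L affinity measured by displacement of [3H]NPA (N-propylnorapomorphine); Ki values are means of three separate experiments varying by no more than 25%.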

Rattus norvegicus [12] = species on record: Rattus norvegicus; assay: Yawning after 30 min in reserpinized rats; type: functional
Summary of the method: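 Male Wistar rats (180-200 g) reserpinized with 10 mg/kg sc reserpine 18-24 h prior; drug dissolved in a few drops warmed 96% ethanol then saline, 1 mL/kg sc; yawns counted per rat over first 30 min post-injection, mean ± SEM.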

D(3) dopamine receptor [13] = target: T3, D(3) dopamine receptor; assay: Agonist activity by measuring the [3H]thymidine uptake against Dopamine receptor D3 from rat; type: functional
Rattus norvegicus [14] = species on record: Rattus norvegicus; assay: Lower lip retraction after 30 min in 4 reserpinized rats; type: functional; summary of the method: as §3
[15] = target: D(3) dopamine receptor (Rattus norvegicus) (UniProt P19020); assay: (§4) Intrinsic activity (IA) by the mitogenesis assay; type: functional
Sequence of D(3) dopamine receptor (Rattus norvegicus) (P19020 whole entry): as the sequence (P19020 whole entry) above

[16] = target: D(3) dopamine receptor (Rattus norvegicus) (UniProt P19020); assay: as §4
[17] = target: D(3) dopamine receptor (Rattus norvegicus) (UniProt P19020); assay: Antagonist activity by measuring the inhibition of quinpirole stimulated [3H]- thymidine uptake against Dopamine receptor D3; the compound is active; type: functional; conditions: filed as antagonist
[18] = target: T1, 5-hydroxytryptamine receptor 1A; assay: Tested for binding affinity by measuring displacement of [3H]8-OH-DPAT from rat serotonin 5-hydroxytryptamine 1A receptor in rat hippocampus; NA means Not Active; type: tissue-based
Summary of the method: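 Rat hippocampal 5HT1A receptors labelled with [3H]8-OH-DPAT; values are means of three separate experiments varying by no more than 25%.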

D(4) dopamine receptor [19] = target: T4, D(4) dopamine receptor; assay: Tested for antagonist binding affinity by measuring displacement of [3H]-spiperone from Human Dopamine receptor D4 expressed in CHO K-1 cells; type: cell-based
Summary of the method: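 Antagonist-radioligand binding: displacement of [3H]spiperone from D4.2 dopamine receptors; Ki values means of three separate experiments, varying no more than 25%.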

SMILES	Ki [1]	Ki (D(2) dopamine receptor [2])	Ki (D(4) dopamine receptor [5])	EC50 (D(2) dopamine receptor [6])	Ki (D(3) dopamine receptor [7])	Ki (D(2) dopamine receptor [11])	further results
CCCN1CCO[C@@H]2c3cc(O)ccc3OC[C@H]21 [listing 1 of 2 here]	1670 nM	1180 nM	169 nM	5.7 nM	1.4 nM	–	Ki (D(2) dopamine receptor [3]): 42 nM; EC50 (D(3) dopamine receptor [4]): 0.36 nM
CCCN1CCOC2c3cc(O)ccc3SCC21 (trans isomer)	–	533 nM	44.4 nM	–	1.56 nM	–	–
CCCN1CCO[C@H]2c3cc(O)ccc3OC[C@@H]21	–	> 10000 nM	–	–	> 10000 nM	–	–
CCCN1CCO[C@@H]2c3cc(O)ccc3SC[C@H]21	30 nM	–	17.6 nM	0.013 nM	2.87 nM	1.14 nM	FB (Rattus norvegicus [8]): 4; Ki [9]: > 5000 nM; Sni (Rattus norvegicus [10]): 4; Ya (Rattus norvegicus [12]): 0; EC50 (D(3) dopamine receptor [13]): 0.007 nM; LL (Rattus norvegicus [14]): 3; Intrinsic activity [15]: 45%
CCCN1CCO[C@@H]2c3cc(O)ccc3OC[C@@H]21 (relative stereo)	–	> 10000 nM	–	–	> 10000 nM	–	–
CCCN1CCO[C@H]2c3cc(O)ccc3SC[C@@H]21	> 1000 nM	–	> 3300 nM	–	3000 nM	854 nM	Ki [9]: > 5000 nM
CCCN1CCO[C@@H]2c3cc(O)ccc3OC[C@H]21 [listing 2 of 2 here]	–	–	–	–	–	–	Intrinsic activity [16]: 54%; Activity [17]: Antagonist
CCCN1CCO[C@@H]2c3cc(O)ccc3SC[C@@H]21 (relative stereo)	–	–	193 nM	122 nM	3.58 nM	74 nM	FB (Rattus norvegicus [8]): 0; Ki [18]: Not Active; Sni (Rattus norvegicus [10]): 0; Ya (Rattus norvegicus [12]): 11; Activity [17]: Antagonist; EC50 (D(3) dopamine receptor [13]): 36 nM; LL (Rattus norvegicus [14]): 0; Intrinsic activity [15]: 57%
CCCN1CCO[C@@H]2c3cc(O)ccc3OC[C@H]21 (relative stereo)	–	> 10000 nM	–	–	78 nM	–	–
CCCN1CCOC2c3cc(O)ccc3[S+]([O-])CC21 (stereo unspecified)	–	–	–	–	29 nM	197 nM	Ki [18]: Not Active; IC50 (D(4) dopamine receptor [19]): > 10000 nM
